Test: Toxicity liver stage against HepG2, at 10uM
Format: cell-based
Set-up: test concentration 10 uM, cell line HepG2-A16-CD81EGFP
Conditions: human, HepG2-A16-CD81EGFP cells; read-out: INHIBITION
Outline: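 Uninfected HepG2-A16-CD81EGFP cells, 3 × 10^3 per well, 1536-well, plated on prespotted compound at 10 μM final, parasite-free screening media added to match infected plates; puromycin 10 μM positive, DMSO 0.5% negative; run in parallel with 48 h PbLuc assay at 37 °C, 5% CO2; viability by CellTiter-Glo luminescence, normalized to controls.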

Row | Compound | cytotoxicity at 10 µM
1 | CC[C@@H](CO)Nc1nccc(-c2c[nH]c3cc(C(=O)OC)ccc23)n1 | 67.7%
2 | Cc1ncc(CN(C)C(=O)Nc2cccc(N3CCNC3=O)c2)s1 | 9.97%
3 | CS(=O)(=O)N1CCn2c(C(=O)N3CCOCC3)cnc2C1 | -4.63%
4 | COc1ccc(C(=O)N2C[C@@H](C(=O)O)[C@H](c3cccc(F)c3)C2)c(O)c1 | 6.03%
5 | CC(C)n1cc2cc(NC(=O)CCS(C)(=O)=O)ccc2n1 | -141%
6 | Cc1noc2ncc(S(=O)(=O)N3CCCC(C)(C)CC3)cc12 | 8.88%
7 | c1cncc(COCC2C[C@@H]3OCCN(Cc4cccnc4)[C@H]3C2)c1 (stereo partly specified) | 12.2%
8 | COc1ccc(Cl)cc1NCc1cc(C)on1 | -7.13%
9 | O=C(Cc1ccc2c(c1)CCO2)N1CCCC1c1noc(C2CC2)n1 (stereo unspecified) | -7.71%
10 | Cc1cc(=O)[nH]c(SCC(=O)N(C)CC2Cc3ccccc3CN2C)n1 (stereo unspecified) | -1.96%
11 | CCCNC(=O)CN1CCOC(c2ccc(Br)cc2)C1 (stereo unspecified) | -2.56%
12 | Cn1nc(Br)c2c(NCCNc3ncccn3)ncnc21 | 11.3%
13 | CC(=O)N1CCC(N2CC(Cc3nccc4ccn(C)c34)C2)CC1 | 17.7%
14 | C[C@@H]1CN(c2nc3c(cc2C(N)=O)CCC3)C[C@]1(C)O | -0.112%
15 | N#CCCN(Cc1ccccn1)C(=O)Nc1cccc(F)c1 | 3.43%
16 | CCN1CC2(CC1=O)CN(Cc1cnn(C)c1)CCN(C(=O)C(C)C)C2 (stereo unspecified) | -15%
17 | Cc1ncsc1CCC(=O)N1CCCC[C@H](N(C)C)C1 | -22.5%
18 | Cc1cc(C[C@@H]2COC[C@H]2NCc2ccc(C)c(C)c2)on1 | 8.1%
19 | CCOc1ccc(N(C)Cc2nnc(C3CC3)o2)cc1 | 8.17%
20 | CCC1=N[C@@]2(CC[C@@H]3CN(C(=O)NCC(C)C)C[C@@H]32)C(=O)N1CC(C)C | -3.64%
21 | O=C1CSc2ccccc2N1CC(=O)N1CCCCC1c1nccs1 (stereo unspecified) | 14.4%
22 | CCCOc1ncccc1CNc1nnc(C)c(C)c1C#N | -14.3%
23 | O=C(CNC(=O)c1ccoc1)NC(c1ccc(F)cc1)C(F)(F)F (stereo unspecified) | -2.51%

Row | Compound | cytotoxicity at 10 µM
24 | CN(Cc1cccnc1N)Cc1cccc2ncccc12 | 53.8%
25 | Cc1ccc(CN2CC[C@H]3[C@H]2CCN3S(C)(=O)=O)s1 | 2.38%
26 | Cc1cc(=O)[nH]c(-n2nc(C)c(CCC(=O)NCc3ccco3)c2C)n1 | -5.33%
27 | COc1cc(N2CC[C@@H]3O[C@H](C(=O)NCC4CC4)C[C@@H]32)ncn1 | 10.7%
28 | Cc1cc(C)n(C2CN(CC(=O)NC3CCS(=O)(=O)C3)C2)n1 (stereo unspecified) | -9.41%
29 | CCCn1nc2c(cc1=O)CN(CCCS(N)(=O)=O)CC2 | -2.48%
30 | CCNC(=O)NC(=O)CSC(C)c1c(F)cccc1F (stereo unspecified) | 20.6%
31 | CCc1noc(CN2CCOC3(CCCC3)C2)n1 | -3.54%
32 | COc1ccc(C(O)CNC(=O)Cn2ccc(=O)n(C)c2=O)cc1 (stereo unspecified) | 6.45%
33 | Cc1cc(-c2nn3c(C)nnc3s2)n[nH]1 | 6.52%
34 | CCN1C(=O)C2(CCOCC2)c2cc(NC(=O)c3cnoc3C)ccc21 | -2.54%
35 | COc1ccccc1C(C)CNC(=O)c1[nH]ncc1Br (stereo unspecified) | 18.1%
36 | CC(NC(=O)c1cccs1)C(=O)NS(=O)(=O)c1cccc(C#N)c1 (stereo unspecified) | -7.23%
37 | CC(O)CN1CCN(Cc2cccc(C(=O)N3CCCCC3)c2)CC1 (stereo unspecified) | -4.83%
38 | Cc1cc(C(=O)NCCCn2nccc2C2CC2)c(=O)[nH]c1C | 9%
39 | COc1ccc(NC(C)=O)cc1OCc1cccnc1 | -23.5%
40 | CCN(CC)CCNC(=O)c1cc(C(C)C)nc(N2CCCC2)n1 | -2.44%
41 | COc1c(C2CCCN2Cc2cccc(C(N)=O)c2)c(C)nn1C (stereo unspecified) | -8.18%
42 | O=C(NCC1CC1)C1CN(Cc2ccncc2)Cc2ccnn2C1 (stereo unspecified) | -0.902%
43 | COc1cccc2c1ccn2CCNC(=O)C1CCC1 | -3.54%
44 | O=C1CNc2ncnc(Nc3cnn(Cc4cccc(F)c4)c3)c2N1 | 4.67%
45 | CCN1CCc2[nH]nc(C(=O)N3CCCC3C)c2C1 (stereo unspecified) | -4.9%
46 | CC(C)NC(=O)N(C)C(c1cccc(F)c1)c1ccccn1 (stereo unspecified) | 4.86%

Row | Compound | cytotoxicity at 10 µM
47 | COc1ccc(F)cc1C(=O)N1CCC2(CCC(=O)N(C(C)C)C2)CC1 | -4.75%
48 | COCCOc1ccc(NC(=O)C2CCC2)cn1 | -9.65%
49 | Cc1nc(CN2CCCC(C)(CO)C2)no1 (stereo unspecified) | 5.89%
50 | Cc1cc(C)cc(NS(=O)(=O)c2cc3c(c(C(=O)O)c2)OCCO3)c1 | 0.289%
51 | COc1cc(CN2C[C@@H]3CNC(=O)[C@H](C)[C@@H]3C2)cc(OC)c1 | 0.405%
52 | CCc1nc(C2CCCN2C(=O)c2ccc(N3CCCC3)nn2)no1 (stereo unspecified) | -3.27%
53 | Fc1cnc(N2CC[C@@H](N3CCOCC3)[C@@H]2Cc2ccncc2)nc1 | 0.81%
54 | c1csc(-c2noc(CNCCn3cccn3)n2)c1 | -8.21%
55 | CCOC(=O)CCC(=O)N1CCC(Oc2ccc(C(F)(F)F)cn2)CC1 | 11.6%
56 | Cc1ccc(C(C)NC(=O)N2CCN(S(C)(=O)=O)CC2)o1 (stereo unspecified) | 25.3%
57 | CN1CC(c2ccccc2)CC12CCN(C(=O)c1ccc(Cl)cn1)CC2 (stereo unspecified) | 3.62%
58 | CCCC1CCN(C(=O)c2coc(COc3ccc(OC)cc3)n2)C1 (stereo unspecified) | -0.551%
59 | COc1cc(C)nc(N2CCN(C(=O)CN(C)C3CC3)CC2)n1 | -4.43%
60 | CCCC(C)N(C)Cc1nnc(-c2ccco2)o1 (stereo unspecified) | 2.49%
61 | O=C(c1ccco1)N1CCC(n2nc(-c3cccs3)ccc2=O)CC1 | -32.3%
62 | Cc1cnn(CC(C)NCc2ccc(C#N)cc2)c1 (stereo unspecified) | -11.8%
63 | COCC(C)NC(=O)c1cncc(Br)c1 (stereo unspecified) | 3.73%
64 | CCC1COCCN1C(=O)CNC(=O)c1ccsc1 (stereo unspecified) | 4.53%
65 | Cn1nccc1C1CCN(Cc2csc(-c3ncccn3)n2)CC1 | -1.91%
66 | NC1CCC(n2cc(C(=O)NC3COc4ccccc43)nn2)CC1 (stereo unspecified) | -4.8%
67 | Cc1ccccc1OCCC(=O)NC(C)c1nnc2n1CCCCC2 (stereo unspecified) | -12.3%
68 | CN1CCN(C(=O)N2C[C@@H]3CC[C@H]2CN(Cc2ccccc2)C3)CC1 | -7.71%
69 | CC(=O)N1CCCC(c2ccc(C(N)=O)cn2)C1 (stereo unspecified) | 5.07%

Row | Compound | cytotoxicity at 10 µM
70 | CN(Cc1cccnc1)Cc1cncc2c1CCN(Cc1ccoc1)C2 | -100%
71 | Cn1ccnc1CN1CCC2(CC1)CC(NC(=O)c1ccccn1)CO2 (stereo unspecified) | -2.05%
72 | CC(=O)c1cccc(NC(=O)C2CN(S(=O)(=O)C3CC3)C2)c1 | 3.62%
73 | Cc1cccc(C)c1Nc1noc2c1CN(C(=O)c1ccn(C)n1)CC2 | 5.69%
74 | CCNc1ncc(C(=O)N2CCOC(CCCC(C)C)C2)cn1 (stereo unspecified) | 10.3%
75 | CC(C)Cc1noc(CN(C)C2CCCC2)n1 | 0.274%
76 | Cn1ccnc1C(NCc1csc(Br)c1)c1ccccc1 (stereo unspecified) | -0.12%
77 | CN(C)c1nc2n(c(=O)n1)CCN2C(=O)Nc1ccc(Cl)c(Cl)c1 | 9.76%
78 | CC(=O)N1CC(C)CN(C(=O)c2cccnc2C)c2ccccc21 (stereo unspecified) | 6.45%
79 | Cc1cc(=O)[nH]cc1C(=O)N1Cc2ccccc2N(C)CC1C (stereo unspecified) | 0.305%
80 | COCCN(CCOC)C(=O)c1ccn(-c2ccc3ccccn23)n1 | 7.22%
81 | CC(C)OC(=O)N1CCC(Nc2ncc(Br)cn2)CC1 | -0.951%
82 | OC1(CNCCSc2ccccn2)CNCCOC1 (stereo unspecified) | -9.41%
83 | Nc1ccnc(N2CCC(c3nccn3CC3CC3)CC2)n1 | -0.0638%
84 | Cc1nc(C2CCN(S(C)(=O)=O)CC2)nc(N2CCCC2)c1C | 4.48%
85 | COCC(=O)N1CCn2c(COc3cccnc3)cnc2C1C (stereo unspecified) | 2.14%
86 | Cc1nc(CNC(=O)c2cc(Cn3ccnc3C(C)C)[nH]n2)sc1C | 2.99%
87 | COCCN1CCN(C(=O)c2cc(C(C)C)on2)[C@H]2CS(=O)(=O)C[C@H]21 | -12%
88 | COc1ccc2c(ccn2CC(=O)Nc2n[nH]c(CC(C)C)n2)c1 | -6.19%
89 | COCC(=O)N1CCCC(C(=O)NCc2cc(CC(C)C)on2)C1 (stereo unspecified) | 10.6%
90 | Cc1nc(CN(C)Cc2nc(-c3ccncc3)no2)co1 | -0.187%
91 | COc1ccccc1N1CCN(C(=O)CCn2ccc(C)n2)CC1 | -3.24%
92 | Cc1cc(N)n(-c2ccc3nnc(C)n3n2)n1 | 5.89%

Row | Compound | cytotoxicity at 10 µM
93 | CC[C@H]1CN(C(=O)c2cccnc2)CC[C@H]1CC(=O)NC1CC1 | 4.18%
94 | NC(=O)C(NC(=O)Cc1cnn(-c2ccccc2)n1)c1ccccc1 (stereo unspecified) | -3.05%
95 | CC(C)CN1CC[C@H](c2nnc(COc3ccc(F)cc3)o2)C1 | -1.81%
96 | Cc1ncncc1C(=O)NCCN1CCC(C)CC1 | -8.76%
97 | COCCN1CCN(CC(O)c2ccc(OC(F)(F)F)cc2)CC1 (stereo unspecified) | -22.1%
98 | CC(C)c1nsc(N2CCSCC2)n1 | -11.6%
99 | c1cc(CNCc2ccnc(N3CCCC3)c2)c2c(c1)OCO2 | 3.21%
100 | Cc1cnn(CC2CCCN2CC(=O)N(C)Cc2ccsc2)c1 (stereo unspecified) | 3.82%
101 | CCn1cc(CCC(=O)NCc2csc(C3CC3)n2)c(C)n1 | -8.78%
102 | CCCS(=O)(=O)N1CCC2(CCCN(Cc3cccc(F)c3F)C2=O)C1 (stereo unspecified) | 10.3%
103 | CN(C)C(=O)N1CCN(CCn2nc3ccccn3c2=O)CC1 | 0.562%
104 | CCN1CCN(C(=O)Cc2ccc(S(=O)(=O)C(F)F)cc2)CC1 | -6.43%
105 | CCOc1ccc(Cl)c(C(=O)NCc2ccc(C(=O)NC)cc2)n1 | -9.88%
106 | CCN(Cc1cccc2c1OCO2)C(=O)Nc1cn[nH]c1 | -17.2%
107 | CCS(=O)(=O)NCC(Cc1cccc(F)c1)N1CCNC1=O (stereo unspecified) | -1.89%
108 | CC(C)S(=O)(=O)NC(=O)CC(c1ccccc1)C(F)(F)F (stereo unspecified) | -43.9%
109 | Cc1nc(-c2ccccc2)cc(C2CCNCC2)n1 | 3.78%
110 | Cc1ccc(CN(C)C(=O)CCNS(=O)(=O)c2cccnc2)cc1 | -10.6%
111 | CC(C)(C)n1cc(CNC2CCN(C(=O)c3ccco3)CC2)cn1 | -8.08%

Reference: ChEMBL document CHEMBL4513216, “Probing the Open Global Health Chemical Diversity Library for Multistage-Active Starting Points for Next-Generation Antimalarials” (ACS Infect Dis, 2020)
